The source made the active and inactive calls. The rule behind the calls is not given here.
Legend:
A2780 [1] = experiment: Cytotoxicity against human A2780 cells after 96 hrs by SRB assay; type: functional, cell-based; conditions: A2780, 96 h
DLD-1 [2] = experiment: Cytotoxicity against human DLD1 cells after 96 hrs by SRB assay; type: functional, cell-based; conditions: DLD-1, 96 h
HCT-8 [3] = experiment: Cytotoxicity against human HCT8 cells after 96 hrs by SRB assay; type: functional, cell-based; conditions: HCT-8, 96 h
HCT-116 [4] = experiment: Cytotoxicity against human HCT116 cells after 96 hrs by SRB assay; type: functional, cell-based; conditions: HCT-116, 96 h
HT-29 [5] = experiment: Cytotoxicity against human HT-29 cells after 96 hrs by SRB assay; type: functional, cell-based; conditions: HT-29, 96 h
[6] = Cytotoxicity against human Liposarcoma cells after 96 hrs by SRB assay; type: functional, cell-based
MCF7 [7] = experiment: Cytotoxicity against human MCF7 cells after 96 hrs by SRB assay; type: functional, cell-based; conditions: MCF7, 96 h
SW480 [8] = experiment: Cytotoxicity against human SW480 cells after 96 hrs by SRB assay; type: functional, cell-based; conditions: SW480, 96 h
SW-1736 = experiment: Cytotoxicity against human SW1736 cells after 96 hrs by SRB assay; type: functional, cell-based; conditions: SW-1736, 96 h
[9] = Selectivity index, ratio of IC50 for human fibroblast to IC50 for human Liposarcoma cells
Outline: (§1)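 The selectivity index was calculated as the IC50 on human fibroblasts divided by the IC50 on the corresponding tumor cell line.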

HT-29 [10] = experiment: Selectivity index, ratio of IC50 for human fibroblast to IC50 for human HT-29 cells; outline: as §1
HCT-116 [11] = experiment: Selectivity index, ratio of IC50 for human fibroblast to IC50 for human HCT116 cells; outline: as §1
HCT-8 [12] = experiment: Selectivity index, ratio of IC50 for human fibroblast to IC50 for human HCT8 cells; outline: as §1
FaDu [13] = experiment: Selectivity index, ratio of IC50 for human fibroblast to IC50 for human FADU cells; outline: as §1
DLD-1 [14] = experiment: Selectivity index, ratio of IC50 for human fibroblast to IC50 for human DLD1 cells; outline: as §1
A2780 [15] = experiment: Selectivity index, ratio of IC50 for human fibroblast to IC50 for human A2780 cells; outline: as §1
A549 [16] = experiment: Selectivity index, ratio of IC50 for human fibroblast to IC50 for human A549 cells; outline: as §1
A-431 [17] = experiment: Selectivity index, ratio of IC50 for human fibroblast to IC50 for human A431 cells; outline: as §1
[18] = Selectivity index, ratio of IC50 for human fibroblast to IC50 for human A253 cells; outline: as §1
8505C [19] = experiment: Selectivity index, ratio of IC50 for human fibroblast to IC50 for human 8505C cells; outline: as §1
[20] = Selectivity index, ratio of IC50 for human fibroblast to IC50 for human 518A2 cells; outline: as §1
MCF7 [21] = experiment: Selectivity index, ratio of IC50 for human fibroblast to IC50 for human MCF7 cells; outline: as §1
SW480 [22] = experiment: Selectivity index, ratio of IC50 for human fibroblast to IC50 for human SW480 cells; outline: as §1
[23] = Selectivity index, ratio of IC50 for human fibroblast to IC50 for human SW1736 cells; outline: as §1
[24] = Cytotoxicity against human fibroblast after 96 hrs by SRB assay; type: cell-based
[25] = Cytotoxicity against human fibroblast at 100 uM after 96 hrs by SRB assay; type: cell-based
[26] = Cytotoxicity against human 518A2 cells after 96 hrs by SRB assay; type: functional, cell-based; conditions: 518A2, 96 h
FaDu [27] = experiment: Cytotoxicity against human FADU cells after 96 hrs by SRB assay; type: functional, cell-based
8505C [28] = experiment: Cytotoxicity against human 8505C cells after 96 hrs by SRB assay; type: functional, cell-based
[29] = Cytotoxicity against human A253 cells after 96 hrs by SRB assay; type: functional, cell-based; conditions: A253, 96 h
A-431 [30] = experiment: Cytotoxicity against human A431 cells after 96 hrs by SRB assay; type: functional, cell-based; conditions: A-431, 96 h
A549 [31] = experiment: Cytotoxicity against human A549 cells after 96 hrs by SRB assay; type: functional, cell-based; conditions: A549, 96 h
A549 [32] = experiment: Induction of apoptosis in human A549 cells assessed as DNA fragmentation at equitoxic IC90 after 24 hrs by agarose gel electrophoresis
A549 [33] = experiment: Induction of apoptosis in human A549 cells assessed as caspase3/7 activation at equitoxic IC90 after 6 hrs; type: functional, cell-based
A549 [34] = experiment: Induction of apoptosis in human A549 cells assessed as caspase3/7 activation at equitoxic IC90 after 2 hrs; type: functional, cell-based

| Compound | IC50 (A2780 [1]) [µM] | IC50 (DLD-1 [2]) [µM] | IC50 (HCT-8 [3]) [µM] | IC50 (HCT-116 [4]) [µM] | IC50 (HT-29 [5]) [µM] | IC50 [6] [µM] | IC50 (MCF7 [7]) [µM] | IC50 (SW480 [8]) [µM] | IC50 (SW-1736) [µM] | Ratio IC50 [9] | Ratio IC50 (HT-29 [10]) | Ratio IC50 (HCT-116 [11]) | Ratio IC50 (HCT-8 [12]) | Ratio IC50 (FaDu [13]) | IC50 [26] [µM] | IC50 (FaDu [27]) [µM] | IC50 (8505C [28]) [µM] | IC50 [29] [µM] | IC50 (A-431 [30]) [µM] | IC50 (A549 [31]) [µM] | other results |
| --- | --- | --- | --- | --- | --- | --- | --- | --- | --- | --- | --- | --- | --- | --- | --- | --- | --- | --- | --- | --- | --- |
| C=C(C)[C@@H]1CC[C@]2(COC(=O)NCC)CC[C@]3(C)[C@H](CC[C@@H]4[C@@]5(C)CC[C@H](OC(=O)NCC)C(C)(C)[C@@H]5CC[C@]43C)[C@@H]12 [BIS(ETHYLCARBAMATE)BETULIN] | 4.37 | 8.32 | 3.91 | 3.84 | 6.2 | 12 | 17.7 | 2.77 | 3.6 | >8.31 | >16.13 | >26.04 | >25.58 | >12.69 | 8.18 | 7.88 | 9.39 | 9.71 | 6.08 | 2.91 | Ratio IC50 (DLD-1 [14]): >12.02; Ratio IC50 (A2780 [15]): >22.88; Ratio IC50 (A549 [16]): >34.36; Ratio IC50 (A-431 [17]): >16.45; Ratio IC50 [18]: >10.3; Ratio IC50 (8505C [19]): >10.65; Ratio IC50 [20]: >12.22; Ratio IC50 (MCF7 [21]): >5.65; Ratio IC50 (SW480 [22]): >36.1; Ratio IC50 [23]: >26.32; IC50 [24]: > 100 µM; Activity [25]: Non-toxic; Activity (A549 [32]): Active |
| C=C(C)[C@@H]1CC[C@]2(C(=O)O)CC[C@]3(C)[C@H](CC[C@@H]4[C@@]5(C)CC[C@H](OC(=O)NCC)C(C)(C)[C@@H]5CC[C@]43C)[C@@H]12 | 7.41 | 17 | 16.7 | 15.2 | 16.7 | 17.9 | 17.4 | 16.6 | 5.24 | – | – | – | – | – | 17.8 | 13.8 | 17.6 | 17.3 | 15.2 | 5.55 | Activity (A549 [33]): Active |
| C=C(C)[C@@H]1CC[C@]2(COC(C)=O)CC[C@]3(C)[C@H](CC[C@@H]4[C@@]5(C)CC[C@H](OC(=O)NCC)C(C)(C)[C@@H]5CC[C@]43C)[C@@H]12 | 4.28 | 6.93 | 3.99 | 4.3 | 5.07 | 5.35 | 5.98 | 1.77 | 3.15 | 4.55 | 4.8 | 5.67 | 6.2 | 5.39 | 5.12 | 4.62 | 5.05 | 4.88 | 5 | 1.69 | Ratio IC50 (DLD-1 [14]): 3.52; Ratio IC50 (A2780 [15]): 5.69; Ratio IC50 (A549 [16]): 14.41; Ratio IC50 (A-431 [17]): 4.87; Ratio IC50 [18]: 4.99; Ratio IC50 (8505C [19]): 4.82; Ratio IC50 [20]: 4.76; Ratio IC50 (MCF7 [21]): 4.07; Ratio IC50 (SW480 [22]): 13.76; Ratio IC50 [23]: 7.73; IC50 [24]: 24.4 µM; Activity (A549 [34]): Active; Activity (A549 [33]): Active; Activity (A549 [32]): Active |
| C=C(C)[C@@H]1CC[C@]2(C(=O)O)CC[C@]3(C)[C@H](CC[C@@H]4[C@@]5(C)CC[C@H](O)C(C)(C)[C@@H]5CC[C@]43C)[C@@H]12 [BETULINIC ACID] | 11.1 | 11.9 | 13.1 | 10.8 | 13.9 | 12.1 | 12.3 | 6.48 | 13.1 | 1.72 | 1.49 | 1.93 | 1.59 | 2.04 | 8.13 | 10.2 | 7.26 | 9.18 | 12.6 | 11.1 | Ratio IC50 (DLD-1 [14]): 1.75; Ratio IC50 (A2780 [15]): 1.88; Ratio IC50 (A549 [16]): 1.87; Ratio IC50 (A-431 [17]): 1.65; Ratio IC50 [18]: 2.27; Ratio IC50 (8505C [19]): 2.87; Ratio IC50 [20]: 2.56; Ratio IC50 (MCF7 [21]): 1.7; Ratio IC50 (SW480 [22]): 3.21; Ratio IC50 [23]: 1.59; IC50 [24]: 20.8 µM |

Reference: ChEMBL document CHEMBL1155488, “Carbamate derivatives of betulinic acid and betulin with selective cytotoxic activity” (Bioorg Med Chem Lett, 2010)
